High-throughput results deposited in PubChem BioAssay by Sanford-Burnham Center for Chemical Genomics.
SKN-1 block = inhibitors of C. elegans SKN-1; C. elegans VP596 Pgst-4::GFP/RFP ratio, acrylamide-induced, 24 h; inhibition, % at 21.8 µM; hit rate 0.49% among 360,000; AID 624304;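 active = interference check ratio from 0.5 to 1.5 plus GFP to RFP signal ratio inhibition reaching or exceeding a fixed threshold, cut at about 30% in these data, passing the limit was not always enough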
ATG4B inh = inhibitors of human ATG4B cysteine protease; Q9Y4P1; ATG4B cleavage of LC3-PLA2, NBD-HPC fluorescence, 1 h; inhibition, % at 8.33 µM; hit rate 0.51% among 340,000; in the data active = inhibition above about 40%
MT1-MMP act inh = MT1-MMP (human) activation inhibition | hit rate 0.061% among 360,000 | HT1080 RFP-PRO-GFP cells, GFP/RFP ratio fluorescence, overnight; percent of plate control window, DMSO zero | GFP/RFP ratio change, % at 20 µM | P50281;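 active = GFP/RFP ratio change of at least 30% with cell ATP level not reduced by more than half and red fluorescence within 50% of control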
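Compound: 20 µM single dose, 1% DMSO / System: HT1080 RFP-PRO-GFP cells / Controls: DMSO and RFP-L50D-GFP cell wells / Read-out basis: GFP/RFP fluorescence ratio / Schedule: overnight compound exposure at 37 °C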
MPTP inh = blocks calcium-induced mitochondrial swelling | isolated mouse mitochondria, Ca2+ swelling absorbance, 30 min | inhibition, % at 10 µM | hit rate 1.4% among 360,000 | AID 602449;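 active = inhibition of 50% or more, scaled per plate between neutral and stimulator controls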;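 also: 0% = DMSO wells given calcium and 100% = 1 mM EGTA wells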
ATG4B confirm = ATG4B (human) inhibition, single-dose confirmed; shares compounds with ATG4B inh; ATG4B protease fluorescent substrate cleavage assay; inhibition, % at 8.33 µM; hit rate 92% among 320; in the data active = inhibition above about 39%
PLA2 counter = inhibits human PLA2, flagging false ATG4B inhibitors. shares compounds with ATG4B inh. purified PLA2, NBD-C6-HPC fluorescence, 45 min. inhibition, % at 8.33 µM. hit rate 66% among 1,600. AID 588402; in the data active = inhibition above about 50%
Target sequence (P04054 whole entry, looked up): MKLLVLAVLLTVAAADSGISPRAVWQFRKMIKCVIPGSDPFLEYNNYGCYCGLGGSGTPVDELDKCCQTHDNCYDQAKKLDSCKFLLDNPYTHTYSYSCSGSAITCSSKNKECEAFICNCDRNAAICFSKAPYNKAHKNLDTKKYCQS
The depositor's hits bear a star. An excerpt weighted towards active compounds, which were near 2.3% of everything screened.

For CC(C)(C)c1cc(Cl)ccc1OCCOCCN1CCCC1 the results were SKN-1 block 13, ATG4B inh 3, MT1-MMP act inh 2 and MPTP inh 3.
`CCCCNC(=S)Nc1ccc(F)cc1` gave SKN-1 block 5, ATG4B inh 2, MT1-MMP act inh 4 and MPTP inh 5.
Screening O=C1N[C@@H](c2ccccc2)COC(=O)[C@H](Cc2ccc(F)cc2)CC/C=C/C[C@@H]1CC(=O)N(CCO)Cc1ccccc1 returned SKN-1 block 3, ATG4B inh 48*, MT1-MMP act inh -7, MPTP inh 4 and PLA2 counter 57*.
`O=C(O)c1cc(O)c2c(c1)[C@H]([C@H]1c3cc(C(=O)O)cc(O)c3C(=O)c3c(O[C@@H]4O[C@H](CO)[C@@H](O)[C@H](O)[C@H]4O)cccc31)c1cccc(OC3O[C@H](CO)[C@@H](O)[C@H](O)[C@H]3O)c1C2=O` (stereo partly drawn) gave SKN-1 block 4, ATG4B inh 95*, MT1-MMP act inh 9, MPTP inh -3 and PLA2 counter -12.
Screening COc1ccc(-n2nc3c(N4CCC(C(=O)N5CCCCCC5)CC4)nnc(C)c3c2C)cc1 returned SKN-1 block 3, ATG4B inh 75*, MT1-MMP act inh -5, MPTP inh -1 and PLA2 counter 79*.
For COc1ccccc1NC(=O)C(=O)Nc1ccc2c(c1)N(C(=O)C1CC1)CCC2 the results were SKN-1 block -22, ATG4B inh -2, MT1-MMP act inh -3 and MPTP inh -2.
`CC(C)(C)OC(=O)CC[C@@H](C(=O)NCCCCCCCCCCC(=O)N1CCN(C(=O)OC(C)(C)C)CC1)n1cc(CCCCCNC(=O)OC(C)(C)C)nn1` gave SKN-1 block 2, ATG4B inh -6, MT1-MMP act inh 6 and MPTP inh 1.
`CCc1nc2c(OCc3ccccc3C)cccn2c1N(C)C(=O)c1ccco1` gave SKN-1 block -8, MT1-MMP act inh -3 and MPTP inh 0.
`Cc1ccc(C)c(C(C)NC(=S)NCc2ccc(F)cc2)c1` (stereo not drawn) gave SKN-1 block -15, ATG4B inh 49*, MT1-MMP act inh -4, MPTP inh 32 and PLA2 counter 50*.
`O=C(c1ccc(Cl)c(S(=O)(=O)Nc2ccccc2C(=O)N2CCc3ccccc3C2)c1)N1CCc2ccccc2C1` gave SKN-1 block 9, ATG4B inh 48*, MT1-MMP act inh 14, MPTP inh 9, ATG4B confirm 62* and PLA2 counter 38.
Screening O=C(c1ccccc1NS(=O)(=O)c1ccc(F)cc1)N1CCCCC1 returned SKN-1 block 5, ATG4B inh 6, MT1-MMP act inh -3 and MPTP inh 0.
Screening CC(C)c1nc(N2CCN(C(=O)c3ccco3)CC2)c2c3c(sc2n1)CCCC3 returned SKN-1 block 10, ATG4B inh 92*, MT1-MMP act inh -10, MPTP inh 0 and PLA2 counter 90*.
`CCOC(=O)[C@]12CCCC=C1N(Cc1ccco1)C(=O)[C@H](CC(=O)N1CCN(C(=O)c3ccco3)CC1)C2` gave SKN-1 block -5, MT1-MMP act inh 3 and MPTP inh 0.
`O=C(NCc1cccc(Cl)c1)c1ccc(CS(=O)Cc2ccc(Cl)cc2)o1` (stereo not drawn) gave SKN-1 block -1, ATG4B inh 60*, MT1-MMP act inh 4, MPTP inh 0 and PLA2 counter 63*.
`Cc1ccc(S(=O)(=O)C2C(=O)N(C)C3(C)CC2c2ccccc2O3)cc1` (stereo not drawn) gave SKN-1 block -1, ATG4B inh 66*, MT1-MMP act inh -5, MPTP inh -1 and PLA2 counter 74*.
Screening O=C(c1ccco1)N1CCN(C(=O)c2cccn3c(=O)c4c5c(sc4nc23)CCCC5)CC1 returned SKN-1 block -6, ATG4B inh -2, MT1-MMP act inh -5 and MPTP inh 1.
COc1ccc(Br)cc1CNC(=O)CN1C(=O)C(c2ccccc2)Oc2cccnc21 (stereo not drawn) was read as SKN-1 block 29, ATG4B inh 59*, MT1-MMP act inh -2, MPTP inh 0 and PLA2 counter 67*.
`Nc1c(S(=O)(=O)O)cc(NC(=O)c2ccccc2)c2c1C(=O)c1ccccc1C2=O` gave SKN-1 block 33, ATG4B inh 76*, MT1-MMP act inh 57*, MPTP inh 8 and PLA2 counter 68*.
`Cc1ccc(CS(=O)Cc2ccc(C(=O)NCc3ccccc3Cl)o2)cc1` (stereo not drawn) gave SKN-1 block 2, ATG4B inh 42*, MT1-MMP act inh -3, MPTP inh 0 and PLA2 counter 38.
